# Measured values reported in ChEMBL document CHEMBL4765352, “Discovery of AdipoRon analogues as novel AMPK activators without inhibiting mitochondrial complex I” (Eur J Med Chem, 2020).
# Calls of active or inactive are those of the source. The calls are words filed in the database; no cut-off is given here.
# Experiments:
# [1] = Metabolic stability in ICR/CD-1 mouse liver microsomes assessed as half life preincubated for 5 mins followed by NADPH addition and measured up to 45 mins by LC/MS analysis; type: ADME, Microsome; settings: time 50 min
# How it was run: (§1)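 Compound was preincubated with mouse (ICR/CD-1) or human liver microsomes in potassium phosphate buffer at 37 °C for 5 min, then NADPH was added to start the reaction. Samples were quenched with acetonitrile containing tolbutamide internal standard at 0, 5, 15, 30 and 45 min. Parent compound measured by LC/MS; ketanserin served as control.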
# Homo sapiens = species: Homo sapiens; experiment: Activation of AMPK alpha2/beta2/gamma1 (unknown origin)
# C2C12 [2] = experiment: Activation of AMPK in mouse C2C12 cells assessed as increase in AMPK phosphorylation in presence of CaMKKbeta inhibitor STO-609; type: cell-based; settings: filed as activator
# [3] = Toxicity in C57BL/6 mouse assessed as change in heart weight/body weight ratio at 50 to 200 mg/kg, ig administered for 4 weeks; type: organism-based; settings: in vivo, po, 672 h, dose 50-200 mg/kg
# How it was run: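 Male C57BL/6 mice (6 per group) given 50, 100 or 200 mg/kg intragastrically daily for 4 weeks. Saline-perfused hearts were weighed and examined for gross morphology, with representative hearts chosen by similar body weight. Heart weight was expressed relative to body weight and to tibia length.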
# Mus musculus [4] = species: Mus musculus; experiment: Improvement in lipid homeostasis in db/db mouse assessed as effect on serum triglyceride level; type: functional, organism-based
# Mus musculus [5] = experiment: Antihyperglycemic activity in db/db mouse assessed as improved insulin resistant at 100 mg/kg, ig administered once daily for 9 weeks by ITT; type: functional, organism-based
# How it was run: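 db/db mice dosed from 5 weeks of age with 100 mg/kg/day in 0.5% methylcellulose vehicle, for 9 weeks. After a 6 h fast, insulin was injected i.p. at 1.5 mU/g body weight and tail-vein blood glucose followed. Data given as mean ± SEM and compared by two-way ANOVA.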
# HepG2 = experiment: Activation of AMPK in human HepG2 cells assessed as increase in ACC phosphorylation at 1 to 20 uM measured after 2 to 12 hrs by Western blotting analysis; type: cell-based; settings: filed as activator, dose 1-20 µM, time 2-12 hrs
# How it was run: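 HepG2 and HuH-7 cells in medium with 10% FBS and penicillin/streptomycin at 37 °C, 5% CO₂. Treated with a range of concentrations for 2 h, or with 10 μM over a time course. Cells lysed in RIPA buffer with protease/phosphatase inhibitors; ~30 µg protein per lane blotted for p-AMPK, AMPK, p-ACC, ACC, with GAPDH or β-actin as loading control. Detected by ECL.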
# Mus musculus [6] = experiment: Hypoglycemic activity in 6 hrs fasted normal lean C57BL/6 mouse assessed as reduction in blood glucose level at 100 mg/kg, ig pretreated for 2 hrs followed by glucose challenge and measured up to 90 mins post glucose challenge starting from 120 mins prior to […] by IPGTT; type: functional, organism-based; settings: time 210.0 min
# How it was run: (§2)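 C57BL/6 mice (male, 8-10 weeks, n=6 per group) fasted 6 h, then given compound or vehicle intragastrically. Two hours later, 20% glucose was injected i.p. at 2 g/kg. Tail-vein glucose read by glucometer at -120, 0, 20, 40, 60 and 90 min, and net AUC calculated. Doses were 25, 50 and 100 mg/kg.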
# [7] = Induction of cardiac hypertrophy in db/db mouse assessed as increase in cardiac glycogen accumulation at 100 mg/kg, ig administered for 10 weeks; type: organism-based; settings: in vivo, po, 1680 h
# [8] = Inhibition of bovine heart mitochondrial complex 1 at 5 to 20 uM measured every minute for 2 hrs by microplate reader based assay; type: tissue-based, Bos taurus; settings: cattle, dose 5-20 µM
# How it was run: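 Bovine heart mitochondria in detergent were captured on a complex I antibody-coated plate for 2 h at room temperature. Phospholipids were added, then complex I solution with compound, rotenone control or DMSO. NADH oxidation was followed as the fall in A340, read every minute for at least 2 h at 30 °C.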
# Mus musculus [9] = experiment: Antihyperglycemic activity in db/db mouse assessed as reduction in fasting blood glucose level at 100 mg/kg, ig administered once daily for 2 to 6 weeks; type: functional, organism-based; settings: time 2-6 weeks
# How it was run: (§3)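 db/db mice, 5 weeks old, grouped by matching baseline blood glucose and body weight. Dosed intragastrically once daily at 100 mg/kg in 0.5% methylcellulose; vehicle-treated db/db and db/m mice served as controls. Body weight and fasting blood glucose measured weekly. Serum ALT and AST measured after 10 weeks. Data given as mean ± SEM.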
# C2C12 [10] = experiment: Activation of AMPK in mouse C2C12 cells with SiRNA-induced LKB1 knock down assessed as increase in AMPK phosphorylation; type: cell-based
# [11] = Metabolic stability in human liver microsomes assessed as compound remaining preincubated for 5 mins followed by NADPH addition and measured up to 45 mins by LC/MS analysis; type: ADME, Microsome; settings: time 50 min, read-out: Stabilty; how it was run: as §1
# H9c2 = experiment: Activation of AMPK in rat H9C2 cells assessed as increase in phosphorylation of AMPK at 1 to 20 uM incubated for 1 to 24 hrs by Western blot analysis; type: cell-based; settings: dose 1-20 µM, time 1-24 hrs
# How it was run: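 Rat cardiac H9C2 cells treated with a concentration range for 2 h or 4 h, or with 10 μM over a time course. Lysates blotted for phosphorylated and total AMPK and ACC, detected by ECL.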
# C2C12 [12] = experiment: Activation of AMPK in mouse C2C12 cells assessed as increase in ACC phosphorylation measured after 2 hrs by Western blotting analysis; type: cell-based; settings: filed as activator, dose 0.1-20 µM
# How it was run: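 C2C12 myoblasts differentiated in DMEM with 2% horse serum for 5-7 days until myotubes formed. Treated for 2 h, either at 10 μM or across a concentration range, or at 10 μM over a time course. RIPA lysates (~30 µg protein) blotted for p-AMPK/AMPK and p-ACC/ACC, detected by ECL. The p-AMPK/AMPK ratio is expressed as fold of the DMSO vehicle.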
# Mus musculus [13] = experiment: Activation of AMPK in normal lean C57BL/6 mouse assessed as increase in phosphorylated ACC level in skeletal muscle at 100 mg/kg, ig administered for 4 weeks by Western blot analysis; type: functional, organism-based; settings: Skeletal muscle tissue
# How it was run: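 Male C57BL/6 mice, 9 weeks old, dosed intragastrically once daily for 4 weeks alongside vehicle controls. Heart and skeletal muscle were homogenized in RIPA buffer with protease/phosphatase inhibitors and centrifuged at 10,600 g for 20 min. About 30 µg protein was blotted for p-AMPK and p-ACC and detected by ECL.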
# Mus musculus [14] = experiment: Hypoglycemic activity in 6 hrs fasted ig dosed normal lean C57BL/6 mouse assessed as improved glucose tolerance pretreated for 2 hrs followed by glucose challenge and measured up to 90 mins post glucose challenge starting from 120 mins prior to […] by IPGTT; type: functional, organism-based; settings: dose 25-100 mg/kg, time 210.0 min; how it was run: as §2
# [15] = Induction of cardiac hypertrophy in normal lean C57BL/6 mouse at 100 mg/kg, ig administered for 4 weeks; type: organism-based; settings: in vivo, po, 672 h
# How it was run: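 Male C57BL/6 mice, 9 weeks old, dosed intragastrically daily for 4 weeks. After saline perfusion, organ weights and tibia length were recorded. Heart pieces were fixed in 4% paraformaldehyde, embedded in paraffin and stained with periodic acid-Schiff to show glycogen.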
# [16] = Toxicity in db/db mouse assessed as effect on body weight at 100 mg/kg, ig administered for 10 weeks; type: organism-based; settings: in vivo, po, 1680 h; how it was run: as §3
smiles,measurement,setting,value
CC(C)(Oc1ccc(Cl)cc1)C(=O)Nc1ccc(OCc2ccc(C#N)cc2)cc1,half-life,[1],36 min
same,Activity,Homo sapiens,inactive
same,Activity,C2C12 [2],Active
same,Activity,[3],Non-Toxic
same,Activity,Mus musculus [4],inactive
same,Activity,Mus musculus [5],Active
same,Activity,HepG2,Active
same,Activity,Mus musculus [6],Active
same,Activity,[7],Non-Toxic
same,inhibition (INH),[8],Not Active
same,Activity,Mus musculus [9],Active
same,Activity,C2C12 [10],inactive
same,remaining at 0.75 h,[11],74%
same,Activity,H9c2,inactive
same,Activity,C2C12 [12],Dose-dependent effect
same,Activity,Mus musculus [13],Active
same,Activity,Mus musculus [14],Dose-dependent effect
same,Activity,[15],Non-Toxic
same,Activity,[16],Non-Toxic
